What was measured:
[1] = Reversal of P-gp-mediated multidrug resistance in human K562/A02 cells assessed as reduction of adriamycin IC50 at 5 uM after 48 hrs by MTT assay; assay type: cell-based; conditions: K562/A02, 48 h
Procedure, shortened: (§1)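 MTT on K562/A02 cells exposed to a series of adriamycin concentrations, with or without modulator at 5 µM; 0.1% DMSO as solvent control. Reversal fold = adriamycin IC50 without modulator / IC50 with modulator.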

[2] = Resistance factor, ratio of adriamycin IC50 for human K562/A02 cells over-expressing Pgp to adriamycin IC50 for human K562/A02 cells over-expressing Pgp in presence of 5 uM compound; assay type: functional; procedure, shortened: as §1
[3] = Cytotoxicity against human K562/A02 cells at 5 uM after 48 hrs by MTT assay; assay type: cell-based; conditions: k562/a02, 48 h
Procedure, shortened: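 Adriamycin-selected K562/A02 cells given test compound alone at 5 µM for 48 h; cytotoxicity scored by MTT as intrinsic growth inhibition.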

[4] = Cytotoxicity against human K562/A02 cells after 48 hrs by MTT assay; assay type: functional, cell-based; conditions: K562/A02, 48 h
[5] = Cytotoxicity against human GES-1 cells after 48 hrs by MTT assay; assay type: cell-based; conditions: GES1, 48 h
[6] = Reversal of P-gp-mediated multidrug resistance in human K562/A02 cells assessed as reduction of adriamycin IC50 at 2.5 uM after 48 hrs by MTT assay; assay type: cell-based; conditions: K562/A02, 48 h
Procedure, shortened: (§2)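 K562/A02 (P-gp-overexpressing) cells given graded adriamycin plus modulator at 2.5, 1.25, 0.625, 0.31, 0.156, 0.078 or 0.04 µM; verapamil 2.5 µM as positive control; adriamycin IC50 by MTT. Reversal fold = IC50 without modulator / IC50 with modulator. Two to three experiments, mean ± SEM.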

[7] = Reversal of P-gp-mediated multidrug resistance in human K562/A02 cells assessed as reduction of adriamycin IC50 at 1.25 uM after 48 hrs by MTT assay; assay type: cell-based; conditions: K562/A02, 48 h; procedure, shortened: as §2
[8] = Reversal of P-gp-mediated multidrug resistance in human K562/A02 cells assessed as reduction of adriamycin IC50 at 0.625 uM after 48 hrs by MTT assay; assay type: cell-based; conditions: K562/A02, 48 h; procedure, shortened: as §2
[9] = Reversal of P-gp-mediated multidrug resistance in human K562/A02 cells assessed as reduction of adriamycin IC50 at 0.31 uM after 48 hrs by MTT assay; assay type: cell-based; conditions: K562/A02, 48 h; procedure, shortened: as §2
[10] = Reversal of P-gp-mediated multidrug resistance in human K562/A02 cells assessed as reduction of adriamycin IC50 at 0.156 uM after 48 hrs by MTT assay; assay type: cell-based; conditions: K562/A02, 48 h; procedure, shortened: as §2
[11] = Reversal of P-gp-mediated multidrug resistance in human K562/A02 cells assessed as reduction of adriamycin IC50 at 0.078 uM after 48 hrs by MTT assay; assay type: cell-based; conditions: K562/A02, 48 h; procedure, shortened: as §2
[12] = Reversal of P-gp-mediated multidrug resistance in human K562/A02 cells assessed as reduction of adriamycin IC50 at 0.04 uM after 48 hrs by MTT assay; assay type: cell-based; conditions: K562/A02, 48 h; procedure, shortened: as §2
[13] = Resistance factor, ratio of adriamycin IC50 for human K562/A02 cells over-expressing Pgp to adriamycin IC50 for human K562/A02 cells over-expressing Pgp in presence of 2.5 uM compound; assay type: functional; procedure, shortened: as §2
[14] = Resistance factor, ratio of adriamycin IC50 for human K562/A02 cells over-expressing Pgp to adriamycin IC50 for human K562/A02 cells over-expressing Pgp in presence of 1.25 uM compound; assay type: functional; procedure, shortened: as §2
[15] = Resistance factor, ratio of adriamycin IC50 for human K562/A02 cells over-expressing Pgp to adriamycin IC50 for human K562/A02 cells over-expressing Pgp in presence of 0.625 uM compound; assay type: functional; procedure, shortened: as §2
[16] = Resistance factor, ratio of adriamycin IC50 for human K562/A02 cells over-expressing Pgp to adriamycin IC50 for human K562/A02 cells over-expressing Pgp in presence of 0.31 uM compound; assay type: functional; procedure, shortened: as §2
[17] = Resistance factor, ratio of adriamycin IC50 for human K562/A02 cells over-expressing Pgp to adriamycin IC50 for human K562/A02 cells over-expressing Pgp in presence of 0.156 uM compound; assay type: functional; procedure, shortened: as §2
[18] = Resistance factor, ratio of adriamycin IC50 for human K562/A02 cells over-expressing Pgp to adriamycin IC50 for human K562/A02 cells over-expressing Pgp in presence of 0.078 uM compound; assay type: functional; procedure, shortened: as §2
[19] = Resistance factor, ratio of adriamycin IC50 for human K562/A02 cells over-expressing Pgp to adriamycin IC50 for human K562/A02 cells over-expressing Pgp in presence of 0.04 uM compound; assay type: functional; procedure, shortened: as §2
[20] = tested on: K562/A02; assay: Reversal of P-gp-mediated multidrug resistance in human K562/A02 cells assessed as reduction of adriamycin IC50 after 48 hrs by MTT assay; assay type: cell-based
[21] = Reversal of P-gp-mediated multidrug resistance in human K562/A02 cells assessed as reduction of adriamycin IC50 at 5 uM incubated for 24 hrs prior to adriamycin treatment measured after 48 hrs by MTT assay; assay type: cell-based
Procedure, shortened: (§3)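 K562/A02 cells incubated 24 h with 5 µM modulator, verapamil or vehicle, then washed with growth medium. […] Reversal fold = IC50 without modulator / IC50 with modulator. Two to three experiments, mean ± SEM.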

[22] = Reversal of P-gp-mediated multidrug resistance in human K562/A02 cells assessed as reduction of adriamycin IC50 at 5 uM incubated for 24 hrs followed by adriamycin treatment post compound washout measured after 48 hrs by MTT assay; assay type: cell-based; procedure, shortened: as §3
[23] = Reversal of P-gp-mediated multidrug resistance in human K562/A02 cells assessed as reduction of adriamycin IC50 at 5 uM incubated for 24 hrs followed by adriamycin treatment 6 hrs post compound washout measured after 48 hrs by MTT assay; assay type: cell-based; procedure, shortened: as §3
[24] = Reversal of P-gp-mediated multidrug resistance in human K562/A02 cells assessed as reduction of adriamycin IC50 at 5 uM incubated for 24 hrs followed by adriamycin treatment 12 hrs post compound washout measured after 48 hrs by MTT assay; assay type: cell-based; procedure, shortened: as §3
[25] = Resistance factor, ratio of adriamycin IC50 for human K562/A02 cells over-expressing Pgp to adriamycin IC50 for human K562/A02 cells over-expressing Pgp in presence of 5 uM compound incubated for 24 hrs prior to adriamycin treatment; assay type: functional; procedure, shortened: as §3
[26] = Resistance factor, ratio of adriamycin IC50 for human K562/A02 cells over-expressing Pgp to adriamycin IC50 for human K562/A02 cells over-expressing Pgp in presence of 5 uM compound incubated for 24 hrs followed by adriamycin treatment post compound washout; assay type: functional; procedure, shortened: as §3
[27] = Resistance factor, ratio of adriamycin IC50 for human K562/A02 cells over-expressing Pgp to adriamycin IC50 for human K562/A02 cells over-expressing Pgp in presence of 5 uM compound incubated for 24 hrs followed by adriamycin treatment 6 hrs post compound washout; assay type: functional; procedure, shortened: as §3
[28] = Resistance factor, ratio of adriamycin IC50 for human K562/A02 cells over-expressing Pgp to adriamycin IC50 for human K562/A02 cells over-expressing Pgp in presence of 5 uM compound incubated for 24 hrs followed by adriamycin treatment 12 hrs post compound washout; assay type: functional; procedure, shortened: as §3
[29] = tested on: K562/A02; assay: Inhibition of P-gp mediated efflux in human K562/A02 cells assessed as intracellular rhodamine-123 accumulation at 0.5 uM incubated for 60 mins prior to substrate addition measured after 90 mins by flow cytometry relative to control; assay type: cell-based
Procedure, shortened: (§4)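 K562 and K562/A02 cells pretreated 60 min with 0.5, 2.5 or 5 µM test compound or verapamil, then 5 µM rhodamine-123 added for 90 min. Cells washed twice with PBS and resuspended in medium; mean fluorescence read by flow cytometry. Fold change taken against 0.1% DMSO control in each cell group. Three independent experiments, mean ± SD.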

[30] = tested on: K562/A02; assay: Inhibition of P-gp mediated efflux in human K562/A02 cells assessed as intracellular rhodamine-123 accumulation at 2.5 uM incubated for 60 mins prior to substrate addition measured after 90 mins by flow cytometry relative to control; assay type: cell-based; procedure, shortened: as §4
[31] = tested on: K562/A02; assay: Inhibition of P-gp mediated efflux in human K562/A02 cells assessed as intracellular rhodamine-123 accumulation at 5 uM incubated for 60 mins prior to substrate addition measured after 90 mins by flow cytometry relative to control; assay type: cell-based; procedure, shortened: as §4
[32] = tested on: K562/A02; assay: Inhibition of P-gp mediated efflux in human K562/A02 cells assessed as intracellular rhodamine-123 accumulation incubated for 60 mins prior to substrate addition measured after 90 mins by flow cytometry relative to control; assay type: cell-based; procedure, shortened: as §4
[33] = tested on: K562/A02; assay: Inhibition of P-gp mediated efflux in human K562/A02 cells assessed as intracellular rhodamine-123 accumulation at 5 uM incubated for 60 mins prior to substrate addition measured after 90 mins by flow cytometry relative to DMSO control

COc1cc2c(cc1OC)CN(CCn1cc(COc3ccccc3NC(=O)c3ccc(C(C)(C)C)cc3)nn1)CC2
IC50 [1]: 1.67 µM
Ratio IC50 [2]: 32.5
Activity [3]: < 10%
IC50 [4]: > 80 µM
IC50 [5]: > 80 µM
IC50 [6]: 2.97 µM
IC50 [7]: 3.14 µM
IC50 [8]: 5.2 µM
IC50 [9]: 6.39 µM
IC50 [10]: 37 µM
IC50 [11]: 43.8 µM
IC50 [12]: 32.9 µM
Ratio IC50 [13]: 18.5
Ratio IC50 [14]: 17.4
Ratio IC50 [15]: 10.5
Ratio IC50 [16]: 8.6
Ratio IC50 [17]: 1.5
Ratio IC50 [18]: 1.3
Ratio IC50 [19]: 1.6
Activity [20]: Dose-dependent effect
IC50 [21]: 2.16 µM
IC50 [22]: 11 µM
IC50 [23]: 35.6 µM
IC50 [24]: 54.5 µM
Ratio IC50 [25]: 37.4
Ratio IC50 [26]: 7.7
Ratio IC50 [27]: 2.4
Ratio IC50 [28]: 1.5
fold change (FC) [29]: 1.55
fold change (FC) [30]: 2.4
fold change (FC) [31]: 4.04
inhibition [32]: Dose-dependent effect
Ratio [33]: 2.4

COc1cc2c(cc1OC)CN(CCn1cc(COc3ccccc3NC(=O)c3ccccc3OC)nn1)CC2
IC50 [1]: 6.75 µM
Ratio IC50 [2]: 8.1
Activity [3]: < 10%

COc1cc2c(cc1OC)CN(CCn1cc(COc3ccccc3NC(=O)c3cccnc3)nn1)CC2
IC50 [1]: 18.9 µM
Ratio IC50 [2]: 2.9
Activity [3]: < 10%

COc1ccc(C(=O)Nc2ccccc2OCc2cn(CCN3CCc4cc(OC)c(OC)cc4C3)nn2)cc1OC
IC50 [1]: 6.45 µM
Ratio IC50 [2]: 8.4
Activity [3]: < 10%

COc1cc2c(cc1OC)CN(CCn1cc(COc3ccccc3NC(=O)c3cnc4ccccc4c3)nn1)CC2
IC50 [1]: 8.89 µM
Ratio IC50 [2]: 6.1
Activity [3]: < 10%

COc1cc2c(cc1OC)CN(CCn1cc(COc3ccccc3NC(=O)c3cccc([N+](=O)[O-])c3)nn1)CC2
IC50 [1]: 15.1 µM
Ratio IC50 [2]: 3.6
Activity [3]: < 10%

COc1cc(OC)cc(C(=O)Nc2ccccc2OCc2cn(CCN3CCc4cc(OC)c(OC)cc4C3)nn2)c1
IC50 [1]: 13.8 µM
Ratio IC50 [2]: 3.9
Activity [3]: < 10%

COc1cccc(C(=O)Nc2ccccc2OCc2cn(CCN3CCc4cc(OC)c(OC)cc4C3)nn2)c1
IC50 [1]: 9.71 µM
Ratio IC50 [2]: 5.6
Activity [3]: < 10%

COc1cc2c(cc1OC)CN(CCn1cc(COc3ccccc3NC(=O)c3ccccc3[N+](=O)[O-])nn1)CC2
IC50 [1]: 15.6 µM
Ratio IC50 [2]: 3.5
Activity [3]: < 10%

COc1cc2c(cc1OC)CN(CCn1cc(COc3ccccc3NC(=O)c3ccc(C#N)cc3)nn1)CC2
IC50 [1]: 14.4 µM
Ratio IC50 [2]: 3.6
Activity [3]: < 10%

COc1cc2c(cc1OC)CN(CCn1cc(COc3ccccc3NC(=O)c3ccccc3)nn1)CC2
IC50 [1]: 10.8 µM
Ratio IC50 [2]: 5
Activity [3]: < 10%

Source: ChEMBL document CHEMBL3352496, “Design, synthesis and evaluation of novel triazole core based P-glycoprotein-mediated multidrug resistance reversal agents” (Bioorg Med Chem, 2014)
